The source made the active and inactive calls. The calls are words filed in the database; no cut-off is given here.
Tests used:
[1] = tested on: Cavia porcellus; experiment: In vivo inhibition of leukotriene-induced bronchoconstriction in guinea pigs, was determined, by administering compound by aerosol route, after 14 min; assay type: functional, organism-based
Outline: (§1)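 Duration of aerosol protection was measured in anesthetized, propranolol-pretreated male guinea pigs. Each inhaled a 1% neutralized aqueous drug solution by ultrasonic nebulizer for 5 min. LTE i.v. challenge followed after 30 s or 5, 10, 30, 60 or 90 min. Tracheal pressure change gave % inhibition (3 control, 5 treated). Duration is the time at which inhibition fell to 40%.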

[2] = tested on: Cavia porcellus; experiment: In vivo inhibition of leukotriene-induced bronchoconstriction in guinea pigs following 10 mg/kg i.v. administration.; assay type: functional; conditions: route intravenous
Outline: (§2)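 Male Hartley guinea pigs (400–600 g) were anesthetized with urethane 2 g/kg i.p. and given propranolol 0.1 mg/kg i.v. 5 min before challenge. After succinylcholine 1.2 mg/kg i.v., animals were ventilated at 40 breaths/min with 4.0 cm3 stroke volume. Drug (10 mg/kg) or vehicle went via jugular cannula 30 s before LTE 25 μg/kg i.v. Tracheal pressure change gave % inhibition (3 control, 5 treated).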

[3] = target: Cysteinyl leukotriene receptor (Cavia porcellus); experiment: In vitro inhibition of SRS-A-induced contractions in guinea pig ileum
[4] = tested on: Cavia porcellus; experiment: In vivo inhibition of leukotriene-induced bronchoconstriction in guinea pigs, was determined, by administering compound by aerosol route; assay type: functional, organism-based
Outline: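 Urethane-anesthetized male guinea pigs were given propranolol 0.1 mg/kg i.v. 5 min before aerosol. Spontaneously breathing animals inhaled an NaOH-neutralized aqueous drug solution (varied % w/v) or distilled water for 5 min from an ultrasonic nebulizer, then were challenged with i.v. LTE. Tracheal pressure change was compared across 3 control and 5 treated animals. IC50 came from log concentration–response regression over ≥3 concentrations in the 10–90% range.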

[5] = tested on: Cavia porcellus; experiment: In vivo inhibition of leukotriene-induced bronchoconstriction in guinea pigs, was determined, by administering 10 mg/kg of compound intravenously.; assay type: functional; conditions: route intravenous; outline: as §2
[6] = species: Cavia porcellus; experiment: Inhibitory potency against platelet activating factor (PAF) induced bronchoconstriction in guinea pigs.; assay type: functional, organism-based
Outline: (§3)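 Anesthetized male guinea pigs were pretreated with propranolol 0.1 mg/kg i.v. and monitored by tracheal pressure. Maximally constrictory i.v. challenges were LTC 50 μg/kg, LTD 50 μg/kg, LTE 25 μg/kg, PAF 10 μg/kg and histamine 50 μg/kg. Dosing, group sizes and % inhibition calculation were otherwise as for the LTE protocol.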

[7] = species: Cavia porcellus; experiment: Inhibitory potency against histamine induced bronchoconstriction in guinea pigs.; assay type: functional, organism-based; outline: as §3
[8] = species: Cavia porcellus; experiment: Inhibitory potency against leukotriene C4 (LTC) induced bronchoconstriction in guinea pigs.; assay type: functional, organism-based; outline: as §3
[9] = species: Cavia porcellus; experiment: Inhibitory potency against leukotriene D4 (LTD) induced bronchoconstriction in guinea pigs.; assay type: functional, organism-based; outline: as §3
[10] = species: Cavia porcellus; experiment: Inhibitory potency against leukotriene E4 (LTE) induced bronchoconstriction in guinea pigs.; assay type: functional, organism-based; outline: as §3
[11] = tested on: Cavia porcellus; experiment: In vivo inhibition of leukotriene-induced bronchoconstriction in guinea pigs, was determined, by administering compound by aerosol route, after 25 min; assay type: functional, organism-based; outline: as §1
[12] = tested on: Cavia porcellus; experiment: In vivo inhibition of leukotriene-induced bronchoconstriction in guinea pigs, was determined, by administering compound by aerosol route, after 55 min; assay type: functional, organism-based; outline: as §1
[13] = tested on: Cavia porcellus; experiment: In vivo inhibition of leukotriene-induced bronchoconstriction in guinea pigs, was determined, by administering compound by aerosol route, after 37 min; assay type: functional, organism-based; outline: as §1
[14] = species: Cavia porcellus; experiment: In vitro inhibition of SRS-A-induced contractions in guinea pig ileum; assay type: functional
[15] = tested on: Cavia porcellus; experiment: In vivo inhibition of leukotriene-induced bronchoconstriction in guinea pigs, was determined, by administering compound by aerosol route, after 77 min; assay type: functional, organism-based; outline: as §1
[16] = tested on: Cavia porcellus; experiment: In vivo inhibition of leukotriene-induced bronchoconstriction in guinea pigs, was determined, by administering compound by aerosol route, after 9 min; assay type: functional, organism-based; outline: as §1
[17] = tested on: Cavia porcellus; experiment: In vivo inhibition of leukotriene-induced bronchoconstriction in guinea pigs, was determined, by administering compound by aerosol route, after 15 min; assay type: functional, organism-based; outline: as §1
[18] = tested on: Cavia porcellus; experiment: In vivo inhibition of leukotriene-induced bronchoconstriction in guinea pigs, was determined, by administering compound by aerosol route, after 49 min; assay type: functional, organism-based; outline: as §1
[19] = tested on: Cavia porcellus; experiment: In vivo inhibition of leukotriene-induced bronchoconstriction in guinea pigs, was determined, by administering 10 mg/kg of compound intravenously.;This compound caused bronchoconstriction; bc = Compound caused bronchoconstriction; assay type: functional, organism-based; design: dose 10 mg/kg; outline: as §2
[20] = tested on: Cavia porcellus; experiment: In vivo inhibition of leukotriene-induced bronchoconstriction in guinea pigs, was determined, by administering compound by aerosol route, after 90 min; assay type: functional, organism-based; outline: as §1
[21] = tested on: Cavia porcellus; experiment: In vivo inhibition of leukotriene-induced bronchoconstriction in guinea pigs, was determined, by administering compound by aerosol route, after 46 min; assay type: functional, organism-based; outline: as §1
[22] = tested on: Cavia porcellus; experiment: In vivo inhibition of leukotriene-induced bronchoconstriction in guinea pigs, was determined, by administering compound by aerosol route, after 22 min; assay type: functional, organism-based; outline: as §1
[23] = tested on: Cavia porcellus; experiment: In vivo inhibition of leukotriene-induced bronchoconstriction in guinea pigs, was determined, by administering compound by aerosol route, after 30 min; assay type: functional, organism-based; outline: as §1
[24] = tested on: Cavia porcellus; experiment: In vivo inhibition of leukotriene-induced bronchoconstriction in guinea pigs, was determined, by administering compound by aerosol route, after 45 min; assay type: functional, organism-based; outline: as §1
[25] = tested on: Cavia porcellus; experiment: In vivo inhibition of leukotriene-induced bronchoconstriction in guinea pigs, was determined, by administering compound by aerosol route, after 17 min; assay type: functional, organism-based; outline: as §1
[26] = tested on: Cavia porcellus; experiment: In vivo inhibition of leukotriene-induced bronchoconstriction in guinea pigs, was determined, by administering compound by aerosol route, after 7 min; assay type: functional, organism-based; outline: as §1
[27] = tested on: Cavia porcellus; experiment: In vivo inhibition of leukotriene-induced bronchoconstriction in guinea pigs, was determined, by administering compound by aerosol route, after 42 min; assay type: functional, organism-based; outline: as §1
[28] = species: Cavia porcellus; experiment: Inhibitory potency against leukotriene C4 (LTC) induced bronchoconstriction in guinea pigs; assay type: functional, organism-based; outline: as §3
[29] = species: Cavia porcellus; experiment: Inhibitory potency against leukotriene D4 (LTD) induced bronchoconstriction in guinea pigs; assay type: functional, organism-based; outline: as §3
[30] = tested on: Cavia porcellus; experiment: In vivo inhibition of leukotriene-induced bronchoconstriction in guinea pigs, was determined, by administering compound by aerosol route, after 73 min; assay type: functional, organism-based; outline: as §1

| Structure (SMILES) | IC50 [3] [nM] | IC50 [6] [% conc] | IC50 [7] [% conc] | IC50 [10] [% conc] | inhibition in vivo at 10 mg/kg [2] [%] | further results |
| --- | --- | --- | --- | --- | --- | --- |
| CCCc1c(OCCCOc2ccc3ccc(OCCCC(=O)O)cc3c2)ccc(C(C)=O)c1O | 5000 |  |  |  |  | IC50 [4]: 1 % conc; inhibition in vivo at 10 mg/kg [5]: 75% |
| CCCc1c(OCCCOc2ccc3ccc(OCC(=O)O)cc3c2C(C)=O)ccc(C(C)=O)c1O | 200 | > 1 | > 1 | 0.02 | 90 | IC50 [8]: 0.22 % conc; IC50 [9]: 0.32 % conc; IC50 [11]: 0.02 % conc |
| CCCc1c(OCCOCCOCCOc2c(C(C)=O)ccc(OCCCC(=O)O)c2CCC)ccc(C(C)=O)c1O |  |  |  |  | 57 | IC50 [4]: 1 % conc; IC50 [14]: 500 nM |
| CCCc1c(OCCCOc2ccc3ccc(OCCCC(=O)O)cc3c2C(C)=O)ccc(C(C)=O)c1O | 80 |  |  |  | 93 | IC50 [16]: 0.61 % conc |
| CCCc1c(OCCCOc2cccc(OCC(=O)O)c2)ccc(C(C)=O)c1O | 500 |  |  |  | 64 | IC50 [17]: 0.07 % conc |
| CCCc1c(OCCCOc2ccc3ccc(OCC(=O)O)cc3c2)ccc(C(C)=O)c1O | 300 |  |  |  |  | IC50 [18]: 0.46 % conc; inhibition [19]: inactive |
| CCCc1c(OCCCCCOc2ccc3ccc(OCC(=O)O)cc3c2C(C)=O)ccc(C(C)=O)c1O | 200 |  |  |  | 60 | IC50 [26]: 0.14 % conc |
| CCCc1c(OCCOCCOCCOc2c(C(C)=O)ccc(OCC(=O)O)c2CCC)ccc(C(C)=O)c1O |  | > 1 | 0.8 | 0.04 | 85 | IC50 [8]: 0.36 % conc; IC50 [9]: 0.19 % conc; IC50 [27]: 0.04 % conc; IC50 [14]: 1000 nM |
| CCCc1c(OCCOCCOCCOCCOc2c(C(C)=O)ccc(OCC(=O)O)c2CCC)ccc(C(C)=O)c1O |  | > 1 | 0.8 | 0.04 | 90 | IC50 [28]: 1.3 % conc; IC50 [29]: 0.18 % conc; IC50 [30]: 0.04 % conc; IC50 [14]: 300 nM |

More lines, main results first:

| IC50 [3] [nM] | IC50 [6] [% conc] | IC50 [7] [% conc] | IC50 [10] [% conc] | Structure (SMILES) | inhibition in vivo at 10 mg/kg [2] [%] | further results |
| --- | --- | --- | --- | --- | --- | --- |
| 200 |  |  |  | CCCc1c(OCCOCCOc2c(C(C)=O)ccc(OCC(=O)O)c2CCC)ccc(C(C)=O)c1O | 86 | IC50 [1]: 0.02 % conc |
| 1000 |  |  |  | CCCc1c(OCCCOc2c(C(C)=O)ccc(OCCCCCC(=O)O)c2CCC)ccc(C(C)=O)c1O | 91 | IC50 [12]: 0.02 % conc |
| 200 | 1 | > 1 | 0.01 | CCCc1c(OCCCOCCCOc2c(C(C)=O)ccc(OCCCC(=O)O)c2CCC)ccc(C(C)=O)c1O | 93 | IC50 [13]: 0.01 % conc; IC50 [8]: 0.15 % conc; IC50 [9]: 0.19 % conc |
|  | > 1 | > 1 | 0.79 | CCCc1c(OCC(O)COc2ccc3c(=O)cc(C(=O)O)oc3c2CCC)ccc(C(C)=O)c1O (configuration not stated) [FPL-55712] | 98 | IC50 [8]: > 3 % conc; IC50 [9]: 0.5 % conc; IC50 [15]: 0.79 % conc |
| 200 |  |  |  | CCCc1c(OCCOCCOc2c(C(C)=O)ccc(OCCCCCC(=O)O)c2CCC)ccc(C(C)=O)c1O | 91 | IC50 [4]: 1 % conc |
| 2000 |  |  |  | CCCc1c(OCCCOc2c(C(C)=O)ccc(OCC(=O)O)c2CCC)ccc(C(C)=O)c1O | 95 | IC50 [20]: 0.07 % conc |
| 1000 | > 1 | 0.9 | 0.01 | CCCc1c(OCCCCCOc2c(C(C)=O)ccc(OCCCC(=O)O)c2CCC)ccc(C(C)=O)c1O | 92 | IC50 [8]: 0.16 % conc; IC50 [9]: 0.57 % conc; IC50 [21]: 0.01 % conc |
| 200 |  |  |  | CCCc1c(OCCCOc2c(C(C)=O)ccc(OCCCC(=O)O)c2CCC)ccc(C(C)=O)c1O | 97 | IC50 [22]: 0.18 % conc |
| 400 |  |  |  | CCCc1c(OCCCOCCCOc2c(C(C)=O)ccc(OCC(=O)O)c2CCC)ccc(C(C)=O)c1O | 91 | IC50 [23]: 0.1 % conc |
| 100 | 1 | > 1 | 0.02 | CCCc1c(OCCCCCOc2c(C(C)=O)ccc(OCC(=O)O)c2CCC)ccc(C(C)=O)c1O | 73 | IC50 [8]: 0.11 % conc; IC50 [9]: 0.13 % conc; IC50 [12]: 0.02 % conc |
| 500 |  |  |  | CCCc1c(OCCCCOCCCCOc2c(C(C)=O)ccc(OCC(=O)O)c2CCC)ccc(C(C)=O)c1O | 54 | IC50 [24]: 0.1 % conc |
| 100 |  |  |  | CCCc1c(OCCOCCOc2c(C(C)=O)ccc(OCCCC(=O)O)c2CCC)ccc(C(C)=O)c1O | 91 | IC50 [25]: 0.22 % conc |

— ChEMBL document CHEMBL1123665, “Substituted (aryloxy)alkanoic acids as antagonists of slow-reacting substance of anaphylaxis” (J Med Chem, 1987)
